# Assay results of several laboratories.
# Lines come from different studies, so protocols differ.
# Target: Cholinesterase (BCHE, Equus caballus, UniProt P81908)
# Observed: enzyme activity
# Action: inhibitor
Structure (SMILES),test,IC50 [µM]
C#CCNc1nc(NCCCCC2CCN(Cc3ccccc3)CC2)c(C#N)cc1C#N,Ellman,0.511
CC(=O)N1CCN(c2nccc(NCCc3ccccc3)n2)CC1,,> 100
CC=C1[C@H]2C=C(C)C[C@]1(N)c1ccc(OC)nc1C2,Ellman,904
C#CCN(C)c1nc(NCCCCC2CCN(Cc3ccccc3)CC2)c(C#N)c(-c2ccccc2)c1C#N,Ellman,0.22
CC(C)(C)OC(=O)N1CCN(c2nccc(NCc3ccccc3)n2)CC1,,> 100
CCOc1ccc(C=NNC(=S)NCC(=O)c2cccc(C)c2)cc1,Ellman,300
CC=C1[C@H]2C=C(C)C[C@]1(N)c1cc(C)c(=O)[nH]c1C2,Ellman,486
CCOc1ccc(C=NNC(=S)NCC(=O)c2ccc(-c3ccccc3)cc2)cc1,Ellman,501
CC=C1[C@H]2C=C(C)C[C@]1(N)c1cc(CC)c(=O)[nH]c1C2,Ellman,60.4
CCOc1ccc(C=NNC(=S)NCC(=O)c2ccc(Cl)cc2Cl)cc1,Ellman,331
O=C(NCCCNc1c2c(nc3ccccc13)CCCC2)c1ccccc1O,Ellman,0.129
